Results on 3 compounds are retold here after paper PMC5965259 (Journal of medicinal chemistry, 2018).

The target of data set [1] is T1, T. brucei AdoMetDC/prozyme (Trypanosoma brucei brucei, UniProt P50244).
T1 sequence (P50244 86-370 limits assumed): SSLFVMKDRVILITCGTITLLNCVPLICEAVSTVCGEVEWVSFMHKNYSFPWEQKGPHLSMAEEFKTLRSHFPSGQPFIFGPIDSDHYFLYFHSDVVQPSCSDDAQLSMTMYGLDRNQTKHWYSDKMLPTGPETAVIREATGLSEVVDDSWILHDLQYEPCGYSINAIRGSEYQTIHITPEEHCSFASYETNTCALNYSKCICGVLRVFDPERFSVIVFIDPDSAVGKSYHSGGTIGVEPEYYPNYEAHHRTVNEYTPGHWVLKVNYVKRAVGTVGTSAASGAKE
Kind of data set: biochemical. The following applies: pH 7.2, read-out: IC90 for TbAdoMetDC.

Data set [2] has as its system bloodstream form T. brucei Lister 427. Kind of data set: ATP–bioluminescence-based bloodstream form T. brucei cell viability assay. The following applies: Trypanosoma brucei, 48 h, read-out: Tb427 EC50.
Data set [3] deals with MDCKII-hMDR1 monolayer cells. Kind of data set: MDCKII-hMDR1 monolayer BBB permeability assay ± Pgp inhibitor GF120918. It is filed as in vitro ADME.
Data set [4] concerns the target T2, TbAdoMetDC (Trypanosoma brucei brucei, UniProt P50244).
T2 sequence (P50244 86-370 limits assumed): T1 sequence (P50244 86-370 limits assumed)
The data set is described as follows: Rapid dilution assay for reversibility of inhibition. The following applies: 30 min with 36 μM inhibitor, then 100-fold dilution; pH 7.2. It is filed as biochemical. The essentials: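 Recombinant T. brucei AdoMetDC/prozyme was pre-equilibrated with test compound for 30 min. It was then diluted 100-fold, to a non-inhibitory level, into reaction buffer containing 50 μM S-adenosyl-L-methionine (~Km) to start the reaction. Aliquots were quenched every 5 min, and decarboxylated AdoMet was quantified by RapidFire–MS. Progress curves were compared with a vehicle control.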

Data set [5] deals with T2, TbAdoMetDC. Kind of data set: Inhibition modality: substrate titrations, Lineweaver–Burk analysis. The following applies: substrate titrations at four inhibitor concentrations. The data set is classed as biochemical. Put shortly:
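Recombinant T. brucei AdoMetDC/prozyme heterodimer. Product (decarboxylated AdoMet) formation was measured across varied S-adenosyl-L-methionine concentrations at four test-compound concentrations. Product was quantified by RapidFire–mass spectrometry. Final DMSO in enzyme assays was 2%. Substrate titrations were analysed by double-reciprocal Lineweaver–Burk plot to assign inhibition modality.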

For data set [6], the system named is prozyme protein levels in T. brucei cells. Kind of data set: Western blot analysis of prozyme levels in treated T. brucei cells. It is filed as cell-based. As to conditions: 24 h treatment at 1.5 × EC50.
The nature of data set [7]: Metabolic stability in hepatic microsomes. The data set is classed as in vitro ADME, male CD-1 mouse and mixed-gender human.
The test system of data set [8] is T. brucei AdoMetDC/prozyme. Kind of data set: biochemical. As to conditions: pH 7.2; human vs T. brucei AdoMetDC.
Data set [9] has as its target T3, human AdoMetDC (Homo sapiens, UniProt P17707).
T3 sequence (P17707 1-334): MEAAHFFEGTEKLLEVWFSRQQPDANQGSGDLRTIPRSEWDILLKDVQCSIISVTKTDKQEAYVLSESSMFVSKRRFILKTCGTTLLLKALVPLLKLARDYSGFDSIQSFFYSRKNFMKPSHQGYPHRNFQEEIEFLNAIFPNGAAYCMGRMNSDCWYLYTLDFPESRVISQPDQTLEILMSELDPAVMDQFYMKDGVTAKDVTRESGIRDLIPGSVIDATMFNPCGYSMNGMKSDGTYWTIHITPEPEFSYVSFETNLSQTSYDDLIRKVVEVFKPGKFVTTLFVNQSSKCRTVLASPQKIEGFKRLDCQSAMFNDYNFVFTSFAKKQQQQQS
Kind of data set: RapidFire–MS-based AdoMetDC enzyme activity assay. The following applies: read-out: Hs IC50; pH 7.2; mean, triplicate, 95% CI in parentheses. The data set is classed as biochemical.

In the case of `Cc1cc(Nc2cc(Cl)cc(Cl)c2)nc(N)n1` [Compound 7], the concentration for an effect of 90% (IC90) in [1] is around 36 µM. Further, the EC50 in data set [2] came out at 5.6 µM. In addition, in data set [3], the Pgp-mediated efflux substrate entry is reported as “not a substrate of Pgp-mediated efflux”. For the same compound, in data set [4], the “recovery of enzyme activity after dilution of inhibitor (reversibility)” value is “fully recovered”. In data set [5], the modality of inhibition result is on record as “competitive inhibition”. Besides, the “prozyme protein level vs vehicle-only control” value in [6] was “induced prozyme above the vehicle-only control levels”. In addition, the metabolic stability entry in data set [7] is given as “poor metabolic stability”.
As for `Cc1cc(Nc2cc(Br)cc(Br)c2)nc(N)n1` [Compound 44, N^4-(3,5-Dibromophenyl)-6-methylpyrimidine-2,4-diamine], the “selectivity ratio (HsIC50/TbIC50)” value in [8] is “exceeded 100”. Further, the EC50 in data set [2] came out at 4.8 µM.
As to `Cc1cc(Nc2cc(Cl)c(F)c(Cl)c2)nc(N)n1` [Compound 62, N^4-(3,5-Dichloro-4-fluorophenyl)-6-methylpyrimidine-2,4-diamine], the “selectivity ratio (HsIC50/TbIC50)” value in data set [8] was “exceeded 100”. The IC50 in data set [9] was 160 µM. The EC50 in data set [2] came out at 4.8 µM.
